Results: ChEMBL document CHEMBL2169846, “Design and synthesis of Pictet-Spengler condensation products that exhibit oncogenic-RAS synthetic lethality and induce non-apoptotic cell death” (Bioorg Med Chem Lett, 2012)
Calls of active or inactive are those of the source. The calls are words filed in the database; no cut-off is given here.

Legend:
[1] = biological target: E3 ubiquitin-protein ligase Mdm2 (Homo sapiens) (UniProt Q00987); test: Inhibition of wild type Mdm2 at 20 ug/mL after 2 hrs by cell-based luciferase assay
E3 ubiquitin-protein ligase Mdm2 (Homo sapiens), sequence (Q00987 whole entry, looked up): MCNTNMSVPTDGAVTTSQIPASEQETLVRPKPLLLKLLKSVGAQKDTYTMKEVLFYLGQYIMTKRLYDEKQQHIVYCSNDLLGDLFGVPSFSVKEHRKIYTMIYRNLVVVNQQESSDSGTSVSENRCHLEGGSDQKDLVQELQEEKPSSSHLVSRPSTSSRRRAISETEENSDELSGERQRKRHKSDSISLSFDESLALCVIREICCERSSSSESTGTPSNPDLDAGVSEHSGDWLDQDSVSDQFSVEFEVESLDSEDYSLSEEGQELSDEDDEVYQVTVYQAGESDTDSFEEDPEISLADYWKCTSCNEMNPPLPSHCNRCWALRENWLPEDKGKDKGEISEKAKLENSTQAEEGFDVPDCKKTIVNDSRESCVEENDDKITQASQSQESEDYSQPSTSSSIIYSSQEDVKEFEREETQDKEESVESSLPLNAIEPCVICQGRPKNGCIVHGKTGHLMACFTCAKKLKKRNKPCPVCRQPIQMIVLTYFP

[2] = system: E3 ubiquitin-protein ligase Mdm2 (Homo sapiens), Q00987 [C464A]; test: Inhibition of Mdm2 C464A mutant at 20 ug/mL after 2 hrs by cell-based luciferase assay
E3 ubiquitin-protein ligase Mdm2 (Homo sapiens), Q00987 [C464A], sequence (Q00987 whole entry C464A): as the sequence (Q00987 whole entry, looked up) above, with C464A counted along it

HT-1080 [3] = test: Cytotoxicity against human HT1080 cells after 48 hrs by alamar blue assay; assay type: functional; conditions: HT-1080, 48 h, read-out: LC50 (the source's name)
RKO [4] = test: Cytotoxicity against human RKO cells after 48 hrs by alamar blue assay; assay type: functional; conditions: read-out: LC50 (the source's name)
U2OS [5] = test: Cytotoxicity against human U2OS cells after 48 hrs by alamar blue assay; assay type: functional; conditions: read-out: LC50 (the source's name)
[6] = Cytotoxicity against human HT1299 cells after 48 hrs by alamar blue assay; assay type: functional; conditions: HT1299, 48 h, read-out: LC50 (the source's name)
[7] = Cytotoxicity against human BJeH cells expressing wild type RAS after 48 hrs by alamar blue assay; assay type: functional, cell-based; conditions: read-out: LC50 (the source's name)
[8] = Cytotoxicity against human BJeLR cells expressing RAS G12V mutant after 48 hrs by alamar blue assay; assay type: functional, cell-based; conditions: read-out: LC50 (the source's name)
MCF7 [9] = test: Cytotoxicity against human MCF7 cells after 48 hrs by alamar blue assay; assay type: functional; conditions: MCF7, 48 h, read-out: LC50 (the source's name)
HT1299 = test: Cytotoxicity against human HT1299 cells at 20 ug/mL after 48 hrs by alamar blue assay; assay type: functional, cell-based
Method in brief: (§1)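 Each cell line exposed for 48 h to a 2-fold, 12-point dilution series beginning at 20 µg/mL. Viability by Alamar blue; LC50 derived from the curves.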

BJeH [10] = test: Cytotoxicity against human BJeH cells expressing wild type RAS at 20 ug/mL after 48 hrs by alamar blue assay; assay type: functional, cell-based
BJeLR [11] = test: Cytotoxicity against human BJeLR cells expressing RAS G12V mutant at 20 ug/mL after 48 hrs by alamar blue assay; assay type: functional, cell-based
RKO [12] = test: Cytotoxicity against human RKO cells at 20 ug/mL after 48 hrs by alamar blue assay; assay type: functional, cell-based; method in brief: as §1
MCF7 [13] = test: Cytotoxicity against human MCF7 cells at 20 ug/mL after 48 hrs by alamar blue assay; assay type: functional, cell-based; method in brief: as §1
BJeH [14] = test: Induction of apoptosis in human BJeH cells expressing wild type RAS assessed as caspase 7 activation after 28 hrs by Apo-One assay; assay type: functional, cell-based
Method in brief: (§2)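 BJ-TERT and BJ-TERT/LT/ST/RAS(V12) cells given compound as a two-fold, 14-point dilution series for 28 h. Alamar blue then added for viability, and caspase 3/7 activation detected by Apo-ONE in the same wells.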

BJeLR [15] = test: Induction of apoptosis in human BJeLR cells expressing RAS G12V mutant assessed as caspase 7 activation after 28 hrs by Apo-One assay; assay type: functional, cell-based; method in brief: as §2
BJeLR [16] = test: Induction of apoptosis in human BJeLR cells expressing RAS G12V mutant assessed as caspase 3 activation after 28 hrs by Apo-One assay; assay type: functional, cell-based; method in brief: as §2
BJeH [17] = test: Induction of apoptosis in human BJeH cells expressing wild type RAS assessed as caspase 3 activation after 28 hrs by Apo-One assay; assay type: functional, cell-based; method in brief: as §2
BJeH [18] = test: Cytotoxicity against human BJeH cells expressing wild type RAS at 1 uM after 24 hrs by trypan blue staining; assay type: functional, cell-based
BJeLR [19] = test: Cytotoxicity against human BJeLR cells expressing RAS G12V mutant at 1 uM after 24 hrs by trypan blue staining; assay type: functional, cell-based
HT-1080 [20] = test: Cytotoxicity against human HT1080 cells at 20 ug/mL after 48 hrs by alamar blue assay; assay type: functional, cell-based; method in brief: as §1
U2OS [21] = test: Cytotoxicity against human U2OS cells at 20 ug/mL after 48 hrs by alamar blue assay; assay type: functional, cell-based
[22] = Ratio of MEL24 LC50 to compound LC50 for human BJeLR cells expressing RAS G12V mutant; assay type: functional
BJeLR [23] = test: Cytotoxicity against human BJeLR cells expressing RAS G12V mutant at 10 uM at 12 hrs by trypan blue staining; assay type: functional, cell-based
BJeLR [24] = test: Cytotoxicity against human BJeLR cells expressing RAS G12V mutant at 10 uM at 24 hrs by trypan blue staining; assay type: functional, cell-based
BJeH [25] = test: Cytotoxicity against human BJeH cells expressing wild type RAS at 10 uM after 24 hrs by trypan blue staining; assay type: functional, cell-based
BJeH [26] = test: Induction of reactive oxygen species production in human BJeH cells expressing wild type RAS after 6 hrs by DCF-based flow cytometric analysis; assay type: functional, cell-based
BJeLR [27] = test: Induction of reactive oxygen species production in human BJeLR cells expressing RAS G12V mutant after 6 hrs by DCF-based flow cytometric analysis; assay type: functional, cell-based
BJeLR [28] = test: Cytotoxicity against human BJeLR cells expressing RAS G12V mutant at 0.57 uM at 12 hrs by trypan blue staining; assay type: functional, cell-based
Method in brief: (§3)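 Time-course in BJ-TERT/LT/ST/RAS^V12 cells exposed for the designated times to erastin (10 µM), test compound (30 µM) or RSL3 (0.57 µM) to follow onset of death. Data representative of duplicate experiments.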

BJeLR [29] = test: Cytotoxicity against human BJeLR cells expressing RAS G12V mutant at 0.57 uM at 24 hrs by trypan blue staining; assay type: functional, cell-based; method in brief: as §3
BJeH [30] = test: Cytotoxicity against human BJeH cells expressing wild type RAS at 568 nM after 24 hrs by trypan blue staining; assay type: functional, cell-based

| SMILES | inhibition [1] | inhibition [2] | CC50 (HT-1080 [3]) [µM] | CC50 (RKO [4]) [µM] | CC50 (U2OS [5]) [µM] | CC50 [6] [µM] | CC50 [7] [µM] | CC50 [8] [µM] | CC50 (MCF7 [9]) [µM] | Activity (BJeH [10]) | also measured |
| --- | --- | --- | --- | --- | --- | --- | --- | --- | --- | --- | --- |
| CC(C)(C)OC(=O)N1CCc2c(n(C(=O)OC(C)(C)C)c3ccccc23)C1CC=O (stereo not drawn) | inactive | inactive | 15.2 | 7 | 10.3 | 11.8 | 48.3 | 23.4 |  |  |  |
| COC(OC)C1c2[nH]c3ccccc3c2CCN1Cc1ccccc1 (stereo not drawn) | inactive | inactive | 59.5 | 59.5 | 59.5 |  |  |  | 59.5 | inactive | Activity (HT1299): inactive; Activity (BJeLR [11]): inactive |
| CCOC(=O)C1NCCc2c1[nH]c1ccccc21 (stereo not drawn) | inactive | inactive | 81.9 |  | 81.9 |  | 71.7 | 71.7 |  |  | Activity (RKO [12]): inactive; Activity (MCF7 [13]): inactive; Activity (HT1299): inactive |
| CN1C(=O)C(C2NCCc3c2[nH]c2ccccc32)C(=O)N(C)C1=O (stereo not drawn) | inactive | inactive | 16.5 | 30.9 | 29.4 | 32.8 | 32.2 | 23.3 | 31.2 |  | Activity (BJeH [14]): Active; Activity (BJeLR [15]): Active; Activity (BJeLR [16]): Active; Activity (BJeH [17]): Active |
| CN[C@@H]1C[C@H]2O[C@@](C)([C@@H]1OC)n1c3ccccc3c3c4c(c5c6ccccc6n2c5c31)C(=O)NC4 |  |  |  |  |  |  |  |  |  |  | Activity (BJeH [18]): Active; Activity (BJeLR [19]): Active |
| CC(CC1C(=O)N(C)C(=O)N(C)C1=O)C1NCCc2c1[nH]c1ccccc21 (stereo not drawn) | inactive | inactive |  | 54.3 |  |  | 54.3 | 54.3 |  |  | Activity (HT-1080 [20]): inactive; Activity (MCF7 [13]): inactive; Activity (HT1299): inactive |
| CC(C=O)C1c2c(c3ccccc3n2C(=O)OC(C)(C)C)CCN1C(=O)OC(C)(C)C (stereo not drawn) | inactive | inactive | 13.7 | 7.7 | 10 | 46.7 |  | 46.7 | 11.4 | inactive |  |
| CCOC(=O)C1c2[nH]c3ccccc3c2CCN1C(=O)OCc1ccccc1 (stereo not drawn) | inactive | inactive |  | 14.8 | 12.9 | 52.9 | 52.9 | 12.9 |  |  |  |
| CC(CC1C(=O)N(C)C(=O)N(C)C1=O)C1c2c(c3ccccc3n2C(=O)OC(C)(C)C)CCN1C(=O)OC(C)(C)C (stereo not drawn) | inactive | inactive | 14.6 | 11.4 | 12.1 | 16.9 |  | 35.2 | 9.8 | inactive |  |
| CCOC(=O)C(C)C1c2c(c3ccccc3n2C(=O)OC(C)(C)C)CCN1C(=O)OC(C)(C)C (stereo not drawn) | inactive | inactive | 25.2 | 9.9 | 14.1 | 42.3 |  |  | 9.5 | inactive | Activity (BJeLR [11]): inactive |
| CC(CO)C1c2[nH]c3ccccc3c2CCN1C(=O)OC(C)(C)C (stereo not drawn) | inactive | inactive | 46 | 16 | 17.8 | 24.8 | 60.7 |  | 22.1 |  | Activity (BJeLR [11]): inactive |
| CN1C(=O)C(Cc2nccc3c4ccccc4n(C)c23)C(=O)N(C)C1=O | inactive | inactive | 57.1 | 15.4 | 14.2 | 57.5 |  |  | 57.1 | inactive | Activity (BJeLR [11]): inactive |
| CCOC(=O)C(C)C1c2[nH]c3ccccc3c2CCN1C(=O)OC(C)(C)C (stereo not drawn) | inactive | inactive | 53.7 | 27.9 | 53.7 | 53.7 |  |  | 23.6 | inactive | Activity (BJeLR [11]): inactive |
| CN1C(=O)C(C2NC=Cc3c2[nH]c2ccccc32)C(=O)N(C)C1=O (stereo not drawn) | inactive | inactive | 16 | 25 |  | 61.7 |  | 12.9 | 61.7 | inactive | Activity (U2OS [21]): inactive; Ratio [22]: 2 |
| COC(OC)C1c2[nH]c3ccccc3c2CCN1C(=O)OCc1ccccc1 (stereo not drawn) | inactive | inactive |  | 22.3 | 10.2 | 52.6 | 52.6 | 10.2 | 6.5 |  |  |
| CCOc1ccccc1-n1c(C(C)N2CCN(C(=O)COc3ccc(Cl)cc3)CC2)nc2ccccc2c1=O (stereo not drawn) |  |  |  |  |  |  |  |  |  |  | Activity (BJeLR [23]): Active; Activity (BJeLR [24]): Active; Activity (BJeH [25]): inactive; Activity (BJeH [26]): Active; Activity (BJeLR [27]): Active |
| COC(=O)c1ccc(C2c3[nH]c4ccccc4c3CC(C(=O)OC)N2C(=O)CCl)cc1 (stereo not drawn) |  |  |  |  |  |  |  |  |  |  | Activity (BJeLR [28]): Active; Activity (BJeLR [29]): Active; Activity (BJeH [30]): inactive; Activity (BJeH [26]): Active; Activity (BJeLR [27]): Active |
